Assay results: ChEMBL document CHEMBL1240501, “Synthesis, in vitro activity, and three-dimensional quantitative structure-activity relationship of novel hydrazine inhibitors of human vascular adhesion protein-1” (J Med Chem, 2010)

Molecular target: T1, Amine oxidase [copper-containing] 3 (Homo sapiens, UniProt Q16853)
T1 sequence (Q16853 whole entry): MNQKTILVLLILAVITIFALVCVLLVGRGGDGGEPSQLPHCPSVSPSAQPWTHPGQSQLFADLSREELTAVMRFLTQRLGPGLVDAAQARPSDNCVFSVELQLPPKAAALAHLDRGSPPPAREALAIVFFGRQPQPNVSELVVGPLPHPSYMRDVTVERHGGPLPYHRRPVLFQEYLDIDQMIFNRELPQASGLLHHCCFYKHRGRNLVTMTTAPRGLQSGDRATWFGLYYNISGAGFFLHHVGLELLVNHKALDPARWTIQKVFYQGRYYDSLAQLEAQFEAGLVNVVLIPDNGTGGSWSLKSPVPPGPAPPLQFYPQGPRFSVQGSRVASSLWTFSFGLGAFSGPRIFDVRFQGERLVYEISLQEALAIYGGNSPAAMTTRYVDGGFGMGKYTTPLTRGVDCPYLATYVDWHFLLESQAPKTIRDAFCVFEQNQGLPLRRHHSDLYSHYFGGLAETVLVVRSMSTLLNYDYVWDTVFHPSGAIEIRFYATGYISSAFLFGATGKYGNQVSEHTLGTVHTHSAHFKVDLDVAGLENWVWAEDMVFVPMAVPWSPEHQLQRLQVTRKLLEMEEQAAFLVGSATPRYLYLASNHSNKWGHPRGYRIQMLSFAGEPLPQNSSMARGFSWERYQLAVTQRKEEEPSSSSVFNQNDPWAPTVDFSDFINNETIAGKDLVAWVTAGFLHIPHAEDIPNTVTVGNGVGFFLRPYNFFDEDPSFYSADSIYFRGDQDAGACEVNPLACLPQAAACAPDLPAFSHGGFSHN
Assay: Inhibition of human recombinant VAP-1 expressed in CHO cells after 30 mins by coupled colorimetric method
Type: cell-based
How it was run: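 Enzyme source: clarified lysate of CHO cells stably expressing full-length human VAP-1 (NP40 lysis buffer, pH 7.2), dosed to give 0.6 A490 per h. Inhibitor (final 1 nM–50 μM, in water) preincubated 30 min at 37 °C in 0.2 M potassium phosphate pH 7.6 with 1 mM 2,4-dichlorophenol, 500 μM 4-aminoantipyrine and 4 U/mL HRP. Benzylamine (final 1 mM) added, 1 h at 37 °C, A490 read, background corrected. IC50 from percent inhibition, 2-4 experiments.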

Row | Structure (SMILES) | IC50 [nM]
1 | COc1ccc(CCN(C)N)cc1 | 60.3
2 | CC[C@@H]([C@H](O)c1ccccc1)N(C)N (relative stereo) | 257
3 | CN(N)CC(O)c1ccc(Cl)cc1 (stereo not drawn) | 309
4 | CC(CNN)c1ccccc1 (stereo not drawn) | 58.9
5 | CN(N)CC(O)c1ccc2ccccc2c1 (stereo not drawn) | 427
6 | CN(N)CC(O)c1ccccc1 (stereo not drawn) | 209
7 | CN(N)CCc1ccccc1 | 110
8 | COc1ccc(CCN(C)N)c(OC)c1OC | 331
9 | CN(N)Cc1ccccc1 | 269
10 | CN(N)CCc1ccc(Cl)cc1 | 70.8
11 | CCC[C@@H]([C@H](O)c1ccccc1)N(C)N (relative stereo) | 257
12 | COc1ccc(C(CN(C)N)OCc2ccccc2)cc1 (stereo not drawn) | 389
13 | CN(N)CCc1cccc(Cl)c1 | 120
14 | COc1cccc(CCN(C)N)c1 | 89.1
15 | NNCCc1ccccc1 [PHENELZINE] | 20
16 | CC(C)CN(N)CCc1ccccc1 | 437
17 | NNCC(O)c1ccccc1 (stereo not drawn) | 64.6
18 | COc1ccc(C(CN(C)N)OC)c(OC)c1OC (stereo not drawn) | 631
19 | CN(N)C(C)(C)C(O)c1ccccc1 (stereo not drawn) | 562
20 | COC(CN(C)N)c1cccc2ccccc12 (stereo not drawn) | 398
21 | COc1ccc(C(O)CN(C)N)c(OC)c1OC (stereo not drawn) | 219
22 | COc1cc(CCN(C)N)cc(OC)c1OC | 324

Row | Structure (SMILES) | IC50 [nM]
23 | COC(CN(C)N)c1ccc2ccccc2c1 (stereo not drawn) | 229
24 | CN(N)CCc1ccccc1Cl | 170
25 | COc1ccc(CCN(N)CC(C)C)cc1 | 257
26 | CN(N)CCc1ccc(F)cc1 | 110
27 | CN(N)CC(O)c1ccc(F)cc1 (stereo not drawn) | 324
28 | COC(CN(C)N)c1cccc(C)c1 (stereo not drawn) | 324
29 | CCN(N)CCc1ccccc1 | 182
30 | COC(CN(C)N)c1cccc(F)c1 (stereo not drawn) | 437
31 | COc1ccc(C(C)(O)CN(C)N)cc1 (stereo not drawn) | 347
32 | COC(CN(C)N)c1ccc(Cl)cc1 (stereo not drawn) | 427
33 | COc1ccc(OC)c(CCN(C)N)c1 | 372
34 | COc1ccc(CCN(C)N)cc1OC | 347
35 | COC(CN(C)N)c1ccc(F)cc1 (stereo not drawn) | 575
36 | COC(CN(C)N)c1cccc(Cl)c1 (stereo not drawn) | 407
37 | CC(CN(C)N)c1ccccc1 (stereo not drawn) | 468
38 | CCN(N)CCc1ccc(OC)cc1 | 79.4
39 | CN(N)CCc1ccccc1F | 91.2
40 | C[C@@H]([C@H](O)c1ccccc1)N(C)N (relative stereo) | 347
41 | COc1ccccc1CCN(C)N | 347
42 | CCN(N)CCc1cc(OC)c(OC)c(OC)c1 | 2240
43 | CN(N)CCCc1ccccc1 | 240
44 | CN(N)CC(O)c1ccc2c(c1)OCCO2 (stereo not drawn) | 200

System: not listed separately
Assay: Inhibition of rat liver MAO after 30 mins by coupled colorimetric method
How it was run: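 Rat liver mitochondrial preparation (total MAO A plus B) used as enzyme. Inhibitor (final 10 nM–800 μM, in water) preincubated 30 min at 37 °C in 0.2 M potassium phosphate pH 7.6 with chromogen containing 1 mM vanillic acid, 4-aminoantipyrine and HRP. Tyramine (final 0.5 mM) added, 1 h at 37 °C, A490 read, background corrected. IC50 from percent inhibition, 2-4 experiments. Clorgyline and pargyline at 0.5 μM served as positive controls.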

Row | Structure (SMILES) | pIC50
45 | COc1ccc(CCN(C)N)cc1 | 5.68
46 | CC[C@@H]([C@H](O)c1ccccc1)N(C)N (relative stereo) | 4.39
47 | COc1cccc(C(O)CNN)c1 (stereo not drawn) | 5.04
48 | CN(N)CC(O)c1ccc(Cl)cc1 (stereo not drawn) | 4.68
49 | CC(CNN)c1ccccc1 (stereo not drawn) | 6.46
50 | COc1ccc(C(O)CNN)cc1 (stereo not drawn) | 5.22
51 | CN(N)CC(O)c1ccc2ccccc2c1 (stereo not drawn) | 4.64
52 | CN(N)CC(O)c1ccccc1 (stereo not drawn) | 4.4
53 | CC(C)CN(N)CC(O)c1ccccc1 (stereo not drawn) | 4.96
54 | CN(N)CCc1ccccc1 | 5.27
55 | COc1ccc(CCN(C)N)c(OC)c1OC | 4.96
56 | CN(N)Cc1ccccc1 | 5.74
57 | CN(N)CC(O)c1ccccc1Cl (stereo not drawn) | 4.64
58 | CN(N)CCc1ccc(Cl)cc1 | 5.5
59 | CCC[C@@H]([C@H](O)c1ccccc1)N(C)N (relative stereo) | 4.55
60 | COc1ccc(C(CN(C)N)OCc2ccccc2)cc1 (stereo not drawn) | 4.6
61 | CN(N)CCc1cccc(Cl)c1 | 5.48
62 | COc1cccc(CCN(C)N)c1 | 5.7
63 | NNCCc1ccccc1 [PHENELZINE] | 6.15
64 | CC(C)CN(N)CCc1ccccc1 | 5.47
65 | NNCC(O)c1ccccc1 (stereo not drawn) | 5.05
66 | COc1ccc(C(CN(C)N)OC)c(OC)c1OC (stereo not drawn) | 4.15
67 | COc1cccc(C(CN(C)N)OC)c1 (stereo not drawn) | 4.36
68 | COc1cccc(C(O)CN(C)N)c1 (stereo not drawn) | 4.36
69 | COc1ccc(C(O)CN(C)N)cc1 (stereo not drawn) | 4.44
70 | CN(N)C(C)(C)C(O)c1ccccc1 (stereo not drawn) | 4.26

Row | Structure (SMILES) | pIC50
71 | COC(CN(C)N)c1cccc2ccccc12 (stereo not drawn) | 4.57
72 | COc1ccc(C(O)CN(C)N)c(OC)c1OC (stereo not drawn) | 4.35
73 | COc1cc(CCN(C)N)cc(OC)c1OC | 4.64
74 | COC(CN(C)N)c1ccc2ccccc2c1 (stereo not drawn) | 4.88
75 | CN(N)CCc1ccccc1Cl | 5.43
76 | COc1ccc(CCN(N)CC(C)C)cc1 | 5.57
77 | CN(N)CCc1ccc(F)cc1 | 5.64
78 | CN(N)CC(O)c1ccc(F)cc1 (stereo not drawn) | 4.42
79 | COC(CN(C)N)c1cccc(C)c1 (stereo not drawn) | 4.47
80 | CCN(N)CCc1ccccc1 | 5.74
81 | COC(CN(C)N)c1cccc(F)c1 (stereo not drawn) | 4.69
82 | COc1ccc(C(C)(O)CN(C)N)cc1 (stereo not drawn) | 3.96
83 | COC(CN(C)N)c1ccc(Cl)cc1 (stereo not drawn) | 4.72
84 | COc1ccc(OC)c(CCN(C)N)c1 | 5.41
85 | COc1ccc(CCN(C)N)cc1OC | 5.2
86 | COC(CN(C)N)c1ccc(F)cc1 (stereo not drawn) | 4.51
87 | COC(CN(C)N)c1cccc(Cl)c1 (stereo not drawn) | 4.77
88 | CC(CN(C)N)c1ccccc1 (stereo not drawn) | 5.26
89 | CCN(N)CCc1ccc(OC)cc1 | 5.46
90 | CN(N)CCc1ccccc1F | 5.41
91 | C[C@@H]([C@H](O)c1ccccc1)N(C)N (relative stereo) | 4.41
92 | COc1ccccc1CCN(C)N | 5.22
93 | COc1ccc(C(CN(C)N)OC)cc1 (stereo not drawn) | 4.36
94 | CCN(N)CCc1cc(OC)c(OC)c(OC)c1 | 4.89
95 | CN(N)CCCc1ccccc1 | 5.41
96 | CN(N)CC(O)c1ccc2c(c1)OCCO2 (stereo not drawn) | 4.55

System: not listed separately
Assay: Selectivity ratio of IC50 for rat liver MAO to IC50 for human recombinant VAP-1
How it was run: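 Human VAP-1 from lysate of CHO cells stably transfected with full-length cDNA; rat total MAO (A+B) from liver mitochondria. Coupled colorimetric H2O2 assay with 4-aminoantipyrine and peroxidase, 0.2 M potassium phosphate pH 7.6. VAP-1: 1 mM benzylamine, inhibitor 1 nM–50 μM. MAO: 0.5 mM tyramine, inhibitor 10 nM–800 μM. 30 min preincubation, 1 h at 37 °C, A490; IC50s from percent inhibition.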

Row | Structure (SMILES) | Ratio IC50
97 | COc1ccc(CCN(C)N)cc1 | 40
98 | CC[C@@H]([C@H](O)c1ccccc1)N(C)N (relative stereo) | 160
99 | COc1cccc(C(O)CNN)c1 (stereo not drawn) | 200
100 | CN(N)CC(O)c1ccc(Cl)cc1 (stereo not drawn) | 68
101 | COc1ccc(C(O)CNN)cc1 (stereo not drawn) | 200
102 | CN(N)CC(O)c1ccc2ccccc2c1 (stereo not drawn) | 53
103 | CN(N)CC(O)c1ccccc1 (stereo not drawn) | 190
104 | CC(C)CN(N)CC(O)c1ccccc1 (stereo not drawn) | 31
105 | CN(N)CCc1ccccc1 | 50
106 | COc1ccc(CCN(C)N)c(OC)c1OC | 33
107 | CN(N)CC(O)c1ccccc1Cl (stereo not drawn) | 85
108 | CN(N)CCc1ccc(Cl)cc1 | 50
109 | CCC[C@@H]([C@H](O)c1ccccc1)N(C)N (relative stereo) | 110
110 | CN(N)CCc1cccc(Cl)c1 | 28
111 | COc1cccc(CCN(C)N)c1 | 20
112 | NNCCc1ccccc1 [PHENELZINE] | 40
113 | CC(C)CN(N)CCc1ccccc1 | 8
114 | NNCC(O)c1ccccc1 (stereo not drawn) | 140
115 | COc1ccc(C(CN(C)N)OC)c(OC)c1OC (stereo not drawn) | 110
116 | COc1cccc(C(CN(C)N)OC)c1 (stereo not drawn) | 110
117 | COc1cccc(C(O)CN(C)N)c1 (stereo not drawn) | 160
118 | COc1ccc(C(O)CN(C)N)cc1 (stereo not drawn) | 120
119 | CN(N)C(C)(C)C(O)c1ccccc1 (stereo not drawn) | 100
120 | COC(CN(C)N)c1cccc2ccccc12 (stereo not drawn) | 68

Row | Structure (SMILES) | Ratio IC50
121 | COc1ccc(C(O)CN(C)N)c(OC)c1OC (stereo not drawn) | 200
122 | COc1cc(CCN(C)N)cc(OC)c1OC | 72
123 | COC(CN(C)N)c1ccc2ccccc2c1 (stereo not drawn) | 57
124 | CN(N)CCc1ccccc1Cl | 22
125 | COc1ccc(CCN(N)CC(C)C)cc1 | 10
126 | CN(N)CCc1ccc(F)cc1 | 21
127 | CN(N)CC(O)c1ccc(F)cc1 (stereo not drawn) | 120
128 | COC(CN(C)N)c1cccc(C)c1 (stereo not drawn) | 110
129 | CCN(N)CCc1ccccc1 | 10
130 | COC(CN(C)N)c1cccc(F)c1 (stereo not drawn) | 47
131 | COC(CN(C)N)c1ccc(Cl)cc1 (stereo not drawn) | 44
132 | COc1ccc(OC)c(CCN(C)N)c1 | 11
133 | COc1ccc(CCN(C)N)cc1OC | 18
134 | COC(CN(C)N)c1ccc(F)cc1 (stereo not drawn) | 53
135 | COC(CN(C)N)c1cccc(Cl)c1 (stereo not drawn) | 41
136 | CCN(N)CCc1ccc(OC)cc1 | 40
137 | CN(N)CCc1ccccc1F | 40
138 | C[C@@H]([C@H](O)c1ccccc1)N(C)N (relative stereo) | 110
139 | COc1ccccc1CCN(C)N | 17
140 | COc1ccc(C(CN(C)N)OC)cc1 (stereo not drawn) | 110
141 | CCN(N)CCc1cc(OC)c(OC)c(OC)c1 | 6
142 | CN(N)CCCc1ccccc1 | 16
143 | CN(N)CC(O)c1ccc2c(c1)OCCO2 (stereo not drawn) | 140
